{"data": "Published values gathered from unrelated publications", "target": "Mitogen-activated protein kinase 4 (MAPK4, Homo sapiens, UniProt P31152)", "note": "Lines come from different studies, so protocols differ."}
{"Structure (SMILES)": "CCOCCn1cc(C(=O)Nc2ccc(-n3nc(-c4cccnc4)cc3C(F)(F)F)cn2)ccc1=O", "read-out": "cell-free assay", "technique": "competition with immobilised ligand", "concentration": "1 µM", "remaining binding [%]": 100}
{"Structure (SMILES)": "CN(C)c1nccc(-c2cnc3ncccn23)n1", "read-out": "binding", "concentration": "1 µM", "remaining binding [%]": 98}
{"Structure (SMILES)": "O=C(NCCCN1CCOCC1)c1ccc(Nc2nccc(-c3cc4ccccc4s3)n2)cc1", "read-out": "binding", "technique": "competition with immobilised ligand", "concentration": "1 µM", "remaining binding [%]": 88}
{"Structure (SMILES)": "O=C(Nc1c[nH]nc1C(=O)NC1CCNCC1)c1cc(F)cc(F)c1", "read-out": "binding", "technique": "competition with immobilised ligand", "concentration": "1 µM", "remaining binding [%]": 100}
{"Structure (SMILES)": "Nc1ncc2c(n1)-c1c([nH]c3ccc(C#CC4CC4)cc13)CCCC2", "read-out": "binding", "technique": "competition with immobilised ligand", "concentration": "1 µM", "remaining binding [%]": 96}
{"Structure (SMILES)": "CS(=O)(=O)N1CCCC(NC(=O)[C@H](CCC2CCCCC2)NC(=O)c2ccc(CNC(=O)c3cnc4ccccn34)cc2)C1 (stereo partly drawn)", "read-out": "cell-free assay", "technique": "competition with immobilised ligand", "concentration": "0.1 µM", "remaining binding [%]": 100}
{"Structure (SMILES)": "COc1cnc(Nc2cccc(S(N)(=O)=O)c2)nc1N1CCN(c2ccccc2)C(=O)C1", "read-out": "binding", "technique": "competition with immobilised ligand", "concentration": "1 µM", "remaining binding [%]": 99}
{"Structure (SMILES)": "C[C@H]1CCN(c2nccc(-c3cnn4ncccc34)n2)C1", "read-out": "binding", "concentration": "1 µM", "remaining binding [%]": 93}
{"Structure (SMILES)": "C=CC(=O)N1CCC(C(=O)NCC(=O)N2CCN(c3nc(-c4cnc(N)nc4C(F)F)nc(N4CCOCC4)n3)CC2)CC1", "read-out": "binding", "technique": "competition with immobilised ligand", "concentration": "1 µM", "remaining binding [%]": 97}
{"Structure (SMILES)": "C[C@@H](c1ccc(-n2cnc3c(N)ncnc32)cc1)N1CCc2nn(C)c(Cc3ccccc3)c2C1=O", "read-out": "binding", "technique": "competition with immobilised ligand", "concentration": "0.1 µM", "remaining binding [%]": 87}
{"Structure (SMILES)": "O=C(Nc1cnc(Oc2ccc(F)cc2)nc1)N1CCc2ncccc2[C@@H]1c1ccc(F)cc1", "read-out": "cell-free assay", "technique": "competition with immobilised ligand", "concentration": "1 µM", "remaining binding [%]": 95}
{"Structure (SMILES)": "CN(C)c1nccc(-c2cnn3ncccc23)n1", "read-out": "binding", "concentration": "1 µM", "remaining binding [%]": 100}
{"Structure (SMILES)": "CCS(=O)(=O)c1cc2cc(C[C@](O)(CC(C)(C)c3ccc(F)cc3C(N)=O)C(F)(F)F)[nH]c2cn1", "read-out": "cell-free assay", "technique": "competition with immobilised ligand", "concentration": "1 µM", "remaining binding [%]": 100}
{"Structure (SMILES)": "CC1CCCN1c1nccc(-c2cnn3ncccc23)n1 (stereo not drawn)", "read-out": "binding", "concentration": "1 µM", "remaining binding [%]": 100}
{"Structure (SMILES)": "O=C(NCCCN1CCOCC1)c1ccc(Nc2ncc(Cl)c(-c3ccc(Cl)s3)n2)cc1", "read-out": "binding", "technique": "competition with immobilised ligand", "concentration": "1 µM", "remaining binding [%]": 1.4}
{"Structure (SMILES)": "CO[C@H]1CC[C@H](CNc2ccc(S(=O)(=O)NC(=O)c3ccc(N4CCN(CC5=C(c6ccc(Cl)cc6)CC(C)(C)CC5)CC4)cc3Oc3cnc4[nH]ccc4c3)cc2[N+](=O)[O-])CC1", "read-out": "cell-free assay", "technique": "competition with immobilised ligand", "concentration": "1 µM", "remaining binding [%]": 100}
{"Structure (SMILES)": "N[C@H]1CCN(c2nccc(-c3cnn4ncccc34)n2)C1", "read-out": "binding", "concentration": "1 µM", "remaining binding [%]": 100}
{"Structure (SMILES)": "c1ccc(N2CCN(Cc3nc4ccccc4[nH]3)CC2)nc1", "read-out": "binding", "technique": "competition with immobilised ligand", "concentration": "1 µM", "remaining binding [%]": 100}
{"Structure (SMILES)": "Cc1cnc(Nc2ccc(C(=O)N3CCC(N4CCCC4)CC3)cc2)nc1-c1cc2ccccc2s1", "read-out": "binding", "technique": "competition with immobilised ligand", "concentration": "1 µM", "remaining binding [%]": 39}
{"Structure (SMILES)": "c1cnn2ncc(-c3ccnc(N4CCC45COC5)n3)c2c1", "read-out": "binding", "concentration": "1 µM", "remaining binding [%]": 83}
{"Structure (SMILES)": "CCN1CCN(Cc2ccc(C(=O)Nc3ccc(C)c(Oc4ccc5c(c4)CC(=O)N5)c3)cc2C(F)(F)F)CC1", "read-out": "binding", "technique": "competition with immobilised ligand", "concentration": "1 µM", "remaining binding [%]": 100}
